{"source": "ChEMBL document CHEMBL3739352", "about": "“Anticonvulsant activity, crystal structures, and preliminary safety evaluation of N-trans-cinnamoyl derivatives of selected (un)modified aminoalkanols” (Eur J Med Chem, 2016)", "key": {"Salmonella typhimurium": {"tested_on": "Salmonella typhimurium", "assay": "Mutagenicity in Salmonella typhimurium TA98 assessed as number of revertants at 10 ug/plate by Ames test (reference value: 23 +/- 3)", "format": "toxicity, organism-based", "conditions": "salmonella enterica subsp. enterica serovar typhimurium"}, "Mus musculus [1]": {"tested_on": "Mus musculus", "assay": "Anticonvulsant activity in albino Carworth Farms No.1 mouse assessed as protection against 6-Hz electroshock-induced seizures at 100 mg/kg, ip after 4 hrs", "format": "functional, organism-based", "procedure,_shortened": "(§1)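 Carworth Farms No.1 albino mice were dosed i.p. at 100 mg/kg (0.5% methylcellulose solution or suspension). 6-Hz seizures were induced at 32 mA at 0.25, 0.5, 1.0, 2.0 and 4 h after injection. Results are given as animals protected / animals tested.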"}, "Mus musculus [2]": {"tested_on": "Mus musculus", "assay": "Anticonvulsant activity in albino Carworth Farms No.1 mouse assessed as protection against 6-Hz electroshock-induced seizures at 100 mg/kg, ip after 2 hrs", "format": "functional, organism-based", "procedure,_shortened": "as §1"}, "Mus musculus [3]": {"tested_on": "Mus musculus", "assay": "Anticonvulsant activity in albino Carworth Farms No.1 mouse assessed as protection against 6-Hz electroshock-induced seizures at 100 mg/kg, ip after 0.5 hrs", "format": "functional, organism-based", "procedure,_shortened": "as §1"}, "Mus musculus [4]": {"tested_on": "Mus musculus", "assay": "Anticonvulsant activity in albino Carworth Farms No.1 mouse assessed as protection against 6-Hz electroshock-induced seizures at 100 mg/kg, ip after 1 hr", "format": "functional, organism-based", "procedure,_shortened": "as §1"}, "Mus musculus [5]": {"tested_on": "Mus musculus", "assay": "Anticonvulsant activity in albino Carworth Farms No.1 mouse assessed as protection against 6-Hz electroshock-induced seizures at 100 mg/kg, ip after 0.25 hrs", "format": "functional, organism-based", "procedure,_shortened": "as §1"}, "Mus musculus [6]": {"tested_on": "Mus musculus", "assay": "Neurotoxicity in albino Carworth Farms No.1 mouse at 100 mg/kg, ip after 0.5 hrs by rotarod test", "format": "toxicity, organism-based", "conditions": "in vivo", "procedure,_shortened": "(§2)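 Mice (albino Carworth Farms No.1) were dosed i.p. at 30, 100 or 300 mg/kg in 0.5% methylcellulose. They were tested 0.5 and 4 h later on a 1-inch knurled rod rotating at 6 rpm. Neurotoxicity was scored if a mouse could not stay on the rod for at least 1 min in each of three trials. Results are given as animals toxic/animals tested, with deaths noted.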"}, "Mus musculus [7]": {"tested_on": "Mus musculus", "assay": "Anticonvulsant activity in albino Carworth Farms No.1 mouse assessed as protection against subcutaneous dosed pentetrazol-induced seizures at 100 mg/kg, ip after 4 hrs", "format": "functional, organism-based", "procedure,_shortened": "(§3)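 Mouse i.p. screen in Carworth Farms No.1 albino mice at 30, 100 or 300 mg/kg in 0.5% methylcellulose. Testing was at 0.5 and 4 h after injection, by maximal electroshock or by subcutaneous pentetrazol challenge. Scoring was number protected / number used.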"}, "Mus musculus [8]": {"tested_on": "Mus musculus", "assay": "Anticonvulsant activity in albino Carworth Farms No.1 mouse assessed as protection against subcutaneous dosed pentetrazol-induced seizures at 100 mg/kg, ip after 0.5 hrs", "format": "functional, organism-based", "procedure,_shortened": "as §3"}, "Mus musculus [9]": {"tested_on": "Mus musculus", "assay": "Anticonvulsant activity in albino Carworth Farms No.1 mouse assessed as protection against maximal electroshock-induced seizures at 100 mg/kg, ip after 4 hrs", "format": "functional, organism-based", "procedure,_shortened": "as §3"}, "Mus musculus [10]": {"tested_on": "Mus musculus", "assay": "Anticonvulsant activity in albino Carworth Farms No.1 mouse assessed as protection against maximal electroshock-induced seizures at 100 mg/kg, ip after 0.5 hrs", "format": "functional, organism-based", "procedure,_shortened": "as §3"}, "Mus musculus [11]": {"tested_on": "Mus musculus", "assay": "Neurotoxicity in albino Carworth Farms No.1 mouse at 30 mg/kg, ip after 4 hrs by rotarod test", "format": "toxicity, organism-based", "conditions": "in vivo", "procedure,_shortened": "as §2"}, "Mus musculus [12]": {"tested_on": "Mus musculus", "assay": "Neurotoxicity in albino Carworth Farms No.1 mouse at 100 mg/kg, ip after 4 hrs by rotarod test", "format": "toxicity, organism-based", "conditions": "in vivo", "procedure,_shortened": "as §2"}, "Mus musculus [13]": {"tested_on": "Mus musculus", "assay": "Neurotoxicity in albino Carworth Farms No.1 mouse at 300 mg/kg, ip after 4 hrs by rotarod test", "format": "toxicity, organism-based", "conditions": "in vivo", "procedure,_shortened": "as §2"}, "[14]": {"assay": "Lipophilicity of the compound using 95% methanol in water at 1 mg/ml by RT-TLC analysis", "format": "physicochemical", "conditions": "buffer", "procedure,_shortened": "(§4)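 Reversed-phase TLC with a methanol–water mobile phase at the stated methanol content (v/v). Compounds were spotted from 1 mg/mL methanol solutions after 1 h chamber saturation and located under UV light. Rf was measured and RM = log(1/Rf − 1) calculated.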"}, "[15]": {"assay": "Lipophilicity of the compound using 90% methanol in water at 1 mg/ml by RT-TLC analysis", "format": "physicochemical", "conditions": "buffer", "procedure,_shortened": "as §4"}, "[16]": {"assay": "Lipophilicity of the compound using 85% methanol in water at 1 mg/ml by RT-TLC analysis", "format": "physicochemical", "conditions": "buffer", "procedure,_shortened": "as §4"}, "[17]": {"assay": "Lipophilicity of the compound using 75% methanol in water at 1 mg/ml by RT-TLC analysis", "format": "physicochemical", "conditions": "buffer", "procedure,_shortened": "as §4"}, "[18]": {"assay": "Lipophilicity of the compound using 65% methanol in water at 1 mg/ml by RT-TLC analysis", "format": "physicochemical", "conditions": "buffer", "procedure,_shortened": "as §4"}, "[19]": {"assay": "Lipophilicity of the compound at 1 mg/ml by RT-TLC analysis relative to 0% methanol", "format": "physicochemical", "conditions": "methanol/water", "procedure,_shortened": "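Reversed-phase TLC used methanol–water mobile phases of 95–65% methanol. Compounds were applied from 1 mg/mL methanol solutions after 1 h chamber saturation, with UV detection. RM = log(1/Rf − 1) was calculated at each methanol level and extrapolated linearly (RM = RM0 + bC) to 0% methanol to give RM0.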"}, "Mus musculus [20]": {"tested_on": "Mus musculus", "assay": "Anticonvulsant activity in ip dosed albino Carworth Farms No.1 mouse assessed as protection against subcutaneous dosed pentetrazol-induced seizures after 0.25 hrs", "format": "functional", "conditions": "Carworth Farms No.1, 0.25 h", "procedure,_shortened": "(§5)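 Quantitative i.p. evaluation in Carworth Farms No.1 albino mice, with graded doses in 0.5% methylcellulose. MES, scPTZ or 6-Hz (32 mA) seizure tests were run at 0.25 h.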"}, "Rattus norvegicus": {"tested_on": "Rattus norvegicus", "assay": "Anticonvulsant activity in po dosed Sprague-Dawley rat assessed as protection against subcutaneous dosed pentetrazol-induced seizures after 0.5 hrs", "format": "functional", "procedure,_shortened": "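Sprague-Dawley rats received graded oral doses suspended or dissolved in 0.5% methylcellulose. Challenge was maximal electroshock or subcutaneous pentetrazol at the stated time after dosing.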"}, "[21]": {"assay": "Hepatotoxicity against human HepG2 cells assessed as cell viability at 10 uM after 24 hrs by MTT assay relative to control", "format": "toxicity, cell-based", "conditions": "read-out: Activity", "procedure,_shortened": "(§6)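 HepG2 cells (EMEM, 10% FBS, 37 °C, 5% CO₂) were seeded at 1 × 10⁴ per well and cultured overnight. They were then exposed to increasing compound concentrations for 24 h. MTT reagent was added for 3 h and formazan crystals dissolved before reading. Data are mean ± SD of at least three independent experiments, relative to untreated control.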"}, "[22]": {"assay": "Hepatotoxicity against human HepG2 cells assessed as cell viability at 25 uM after 24 hrs by MTT assay relative to control", "format": "toxicity, cell-based", "conditions": "read-out: Activity", "procedure,_shortened": "as §6"}, "[23]": {"assay": "Hepatotoxicity against human HepG2 cells assessed as cell viability at 50 uM after 24 hrs by MTT assay relative to control"}, "[24]": {"assay": "Hepatotoxicity against human HepG2 cells assessed as cell viability at 100 uM after 24 hrs by MTT assay relative to control"}, "in vitro [25]": {"assay": "in vitro", "conditions": "human, HepG2 cells"}, "in vitro [26]": {"assay": "in vitro", "conditions": "human, HepG2 cells", "remark": "listed apart in the source"}, "in vitro [27]": {"assay": "in vitro", "conditions": "human, HepG2 cells", "remark": "listed apart in the source"}, "in vitro [28]": {"assay": "in vitro", "conditions": "human, HepG2 cells", "remark": "listed apart in the source"}, "Mus musculus [29]": {"tested_on": "Mus musculus", "assay": "Anticonvulsant activity in ip dosed albino Carworth Farms No.1 mouse assessed as protection against 6-Hz electroshock-induced seizures after 0.25 hrs", "format": "functional", "conditions": "Carworth Farms No.1, ip", "procedure,_shortened": "as §5"}}, "note": "Active and inactive are the calls of the source. The rule behind the calls is not given here.", "data": [{"smiles": "Nc1ccc([N+](=O)[O-])cc1N", "values": [{"measurement": "Activity", "setting": "Salmonella typhimurium", "value": 647}]}, {"smiles": "CC(NC(=O)/C=C/c1ccccc1)C(=O)NCN1CCCCC1", "note": "(racemic)", "values": [{"measurement": "Activity", "setting": "Mus musculus [1]", "value": "inactive"}, {"measurement": "Activity", "setting": "Mus musculus [2]", "value": "inactive"}, {"measurement": "Activity", "setting": "Mus musculus [3]", "value": "inactive"}, {"measurement": "Activity", "setting": "Mus musculus [4]", "value": "inactive"}, {"measurement": "Activity", "setting": "Mus musculus [5]", "value": "inactive"}, {"measurement": "Activity", "setting": "Mus musculus [6]", "value": "Non-toxic"}, {"measurement": "Activity", "setting": "Mus musculus [7]", "value": "inactive"}, {"measurement": "Activity", "setting": "Mus musculus [8]", "value": "inactive"}, {"measurement": "Activity", "setting": "Mus musculus [9]", "value": "inactive"}, {"measurement": "Activity", "setting": "Mus musculus [10]", "value": "inactive"}, {"measurement": "Activity", "setting": "Mus musculus [11]", "value": "Non-toxic"}, {"measurement": "Activity", "setting": "Mus musculus [12]", "value": "Non-toxic"}, {"measurement": "Activity", "setting": "Mus musculus [13]", "value": "Non-toxic"}, {"measurement": "Rm", "setting": "[14]", "value": -0.39}, {"measurement": "Rm", "setting": "[15]", "value": -0.27}, {"measurement": "Rm", "setting": "[16]", "value": -0.02}, {"measurement": "Rm", "setting": "[17]", "value": 0.1}, {"measurement": "Rm", "setting": "[18]", "value": 0.5}, {"measurement": "Rm", "setting": "[19]", "value": 1.758}]}, {"smiles": "NC(=O)N1c2ccccc2C=Cc2ccccc21", "note": "[CARBAMAZEPINE]", "values": [{"measurement": "ED50", "setting": "Mus musculus [20]", "value": "> 50", "unit": "mg/kg"}, {"measurement": "ED50", "setting": "Rattus norvegicus", "value": "> 250", "unit": "mg/kg"}]}, {"smiles": "COc1cccc2c1C(=O)c1c(O)c3c(c(O)c1C2=O)C[C@@](O)(C(=O)CO)C[C@@H]3O[C@H]1C[C@H](N)[C@H](O)[C@H](C)O1", "note": "[DOXORUBICIN]", "values": [{"measurement": "viability at 24 h, 10 µM", "setting": "[21]", "value": 77.4, "unit": "%"}, {"measurement": "viability at 24 h, 25 µM", "setting": "[22]", "value": 65.3, "unit": "%"}, {"measurement": "viability at 24 h, 50 µM", "setting": "[23]", "value": 51.6, "unit": "%"}, {"measurement": "viability at 24 h, 100 µM", "setting": "[24]", "value": 44.9, "unit": "%"}, {"measurement": "viability at 24 h, 10 µM", "setting": "in vitro [25]", "value": 91, "unit": "%"}, {"measurement": "viability at 24 h, 25 µM", "setting": "in vitro [26]", "value": 83, "unit": "%"}, {"measurement": "viability at 24 h, 50 µM", "setting": "in vitro [27]", "value": 75, "unit": "%"}, {"measurement": "viability at 24 h, 100 µM", "setting": "in vitro [28]", "value": 48, "unit": "%"}]}, {"smiles": "CCCC(CCC)C(=O)O", "note": "[VALPROIC ACID]", "values": [{"measurement": "ED50", "setting": "Mus musculus [29]", "value": 126, "unit": "mg/kg"}, {"measurement": "ED50", "setting": "Mus musculus [20]", "value": 220, "unit": "mg/kg"}, {"measurement": "ED50", "setting": "Rattus norvegicus", "value": 646, "unit": "mg/kg"}]}]}
